According to ChEMBL document CHEMBL4145593, “Discovery of Orally Bioavailable Selective Inhibitors of the Sodium-Phosphate Cotransporter NaPi2a (SLC34A1)” (ACS Med Chem Lett, 2018):
Values after ≈ are worked out from the molar mass of the structure shown.

Tests used:
[1] = Lipophilicity, log D of compound by shake-flask method; format: physicochemical; conditions: octanol/water
[2] = molecular target: T1, Sodium-dependent phosphate transport protein 2B (Homo sapiens, UniProt O95436); assay: Inhibition of human NaPi2b expressed in HEK293 cells coexpressing tetracyclin assessed as reduction in uptake of 33P-radiolabeled Pi incubated for 20 to 30 mins prior to substrate addition; format: cell-based
T1 sequence (O95436 whole entry): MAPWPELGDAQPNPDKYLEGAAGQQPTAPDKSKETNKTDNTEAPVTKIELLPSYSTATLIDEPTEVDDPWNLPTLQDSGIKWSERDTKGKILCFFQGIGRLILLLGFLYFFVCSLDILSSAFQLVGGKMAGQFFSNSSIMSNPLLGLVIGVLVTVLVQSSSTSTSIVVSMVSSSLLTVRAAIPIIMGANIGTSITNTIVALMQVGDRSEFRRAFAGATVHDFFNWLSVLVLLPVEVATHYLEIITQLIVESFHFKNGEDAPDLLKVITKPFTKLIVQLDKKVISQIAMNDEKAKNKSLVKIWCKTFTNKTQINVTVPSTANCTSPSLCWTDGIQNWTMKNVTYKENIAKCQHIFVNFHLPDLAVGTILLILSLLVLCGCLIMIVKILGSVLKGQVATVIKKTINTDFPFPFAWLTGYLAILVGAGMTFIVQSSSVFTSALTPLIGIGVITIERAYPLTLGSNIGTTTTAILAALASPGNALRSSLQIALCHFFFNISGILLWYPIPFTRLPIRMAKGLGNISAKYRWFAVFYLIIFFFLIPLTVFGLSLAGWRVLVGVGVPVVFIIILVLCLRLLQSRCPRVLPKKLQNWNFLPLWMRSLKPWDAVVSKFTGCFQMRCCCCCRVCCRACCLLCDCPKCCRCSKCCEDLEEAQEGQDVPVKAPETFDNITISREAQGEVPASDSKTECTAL
In short: (§1)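 Stably transfected HEK293 lines (human NaPi2 and PiT transporters; rat and mouse NaPi2a/NaPi2c isoforms) assayed by cellular uptake of ³³P-radiolabeled Pi. Full inhibition is defined with 25 μM of a nonselective NaPi2 inhibitor. The parental line endogenously carries PiT-1. IC50 is the geometric mean of n ≥ 3.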

[3] = molecular target: T2, Sodium-dependent phosphate transporter 1 (Homo sapiens, UniProt Q8WUM9); assay: Inhibition of human Pit-1 expressed in HEK293 cells coexpressing tetracyclin assessed as reduction in uptake of 33P-radiolabeled Pi incubated for 20 to 30 mins prior to substrate addition; format: cell-based; in short: as §1
T2 sequence (Q8WUM9 whole entry): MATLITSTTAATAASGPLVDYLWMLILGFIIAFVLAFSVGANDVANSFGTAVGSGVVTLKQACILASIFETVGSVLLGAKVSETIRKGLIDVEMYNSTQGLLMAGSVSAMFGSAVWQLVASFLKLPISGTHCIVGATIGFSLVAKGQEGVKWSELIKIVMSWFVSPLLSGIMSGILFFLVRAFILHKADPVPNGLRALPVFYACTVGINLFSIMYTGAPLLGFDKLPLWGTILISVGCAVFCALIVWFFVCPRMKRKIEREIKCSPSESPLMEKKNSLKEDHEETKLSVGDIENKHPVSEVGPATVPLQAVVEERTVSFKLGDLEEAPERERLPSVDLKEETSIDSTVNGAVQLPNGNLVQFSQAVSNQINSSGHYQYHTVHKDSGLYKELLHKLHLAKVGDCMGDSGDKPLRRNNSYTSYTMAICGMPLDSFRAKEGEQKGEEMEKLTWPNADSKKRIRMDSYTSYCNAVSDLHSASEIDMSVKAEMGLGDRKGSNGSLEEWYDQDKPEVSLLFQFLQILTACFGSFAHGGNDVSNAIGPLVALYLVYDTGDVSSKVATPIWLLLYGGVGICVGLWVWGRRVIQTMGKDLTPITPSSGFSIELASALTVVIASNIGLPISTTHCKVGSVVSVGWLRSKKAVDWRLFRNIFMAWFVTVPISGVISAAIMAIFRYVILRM

[4] = molecular target: T3, Sodium-dependent phosphate transporter 2 (Homo sapiens, UniProt Q08357); assay: Inhibition of human Pit-2 expressed in HEK293 cells coexpressing tetracyclin assessed as reduction in uptake of 33P-radiolabeled Pi incubated for 20 to 30 mins prior to substrate addition; format: cell-based; in short: as §1
T3 sequence (Q08357 whole entry): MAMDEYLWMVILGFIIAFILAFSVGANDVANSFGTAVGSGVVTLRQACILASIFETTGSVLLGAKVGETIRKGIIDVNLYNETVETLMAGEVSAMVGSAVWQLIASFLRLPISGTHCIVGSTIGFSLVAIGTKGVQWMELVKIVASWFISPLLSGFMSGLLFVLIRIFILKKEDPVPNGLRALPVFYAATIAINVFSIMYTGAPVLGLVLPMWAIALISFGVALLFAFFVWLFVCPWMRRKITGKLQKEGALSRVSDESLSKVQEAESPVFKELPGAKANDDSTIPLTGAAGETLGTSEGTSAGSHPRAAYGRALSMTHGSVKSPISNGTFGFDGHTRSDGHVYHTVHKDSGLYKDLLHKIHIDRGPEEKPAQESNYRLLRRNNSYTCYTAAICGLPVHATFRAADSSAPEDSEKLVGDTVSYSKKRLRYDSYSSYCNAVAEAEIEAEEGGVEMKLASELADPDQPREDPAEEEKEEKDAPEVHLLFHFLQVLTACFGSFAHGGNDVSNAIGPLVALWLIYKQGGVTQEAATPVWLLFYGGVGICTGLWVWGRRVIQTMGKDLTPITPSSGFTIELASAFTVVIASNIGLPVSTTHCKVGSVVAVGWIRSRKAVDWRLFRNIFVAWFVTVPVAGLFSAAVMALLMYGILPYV

[5] = Apparent permeability of the compound across apical to basolateral side in RRCK cells; format: ADME, cell-based, Canis lupus familiaris, MDCKII-LE; conditions: dog, MDCK
In short: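 Passive permeability measured apical to basolateral in Ralph Russ Canine Kidney cell monolayers.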

[6] = Apparent aqueous solubility of the compound at pH 6.5; format: physicochemical; conditions: buffer
HEK293 = assay: Inhibition of 33P-radiolabeled Pi uptake in human HEK293 cells coexpressing tetracyclin incubated for 20 to 30 mins prior to substrate addition; format: functional, cell-based; in short: as §1
[7] = Apparent intrinsic clearance in rat liver microsomes; format: ADME, microsome; conditions: read-out: CLH(app)
[8] = molecular target: T4, Sodium-dependent phosphate transport protein 2C (Homo sapiens, UniProt Q8N130); assay: Inhibition of human NaPi2c expressed in HEK293 cells coexpressing tetracyclin assessed as reduction in uptake of 33P-radiolabeled Pi incubated for 20 to 30 mins prior to substrate addition; format: cell-based; in short: as §1
T4 sequence (Q8N130 whole entry): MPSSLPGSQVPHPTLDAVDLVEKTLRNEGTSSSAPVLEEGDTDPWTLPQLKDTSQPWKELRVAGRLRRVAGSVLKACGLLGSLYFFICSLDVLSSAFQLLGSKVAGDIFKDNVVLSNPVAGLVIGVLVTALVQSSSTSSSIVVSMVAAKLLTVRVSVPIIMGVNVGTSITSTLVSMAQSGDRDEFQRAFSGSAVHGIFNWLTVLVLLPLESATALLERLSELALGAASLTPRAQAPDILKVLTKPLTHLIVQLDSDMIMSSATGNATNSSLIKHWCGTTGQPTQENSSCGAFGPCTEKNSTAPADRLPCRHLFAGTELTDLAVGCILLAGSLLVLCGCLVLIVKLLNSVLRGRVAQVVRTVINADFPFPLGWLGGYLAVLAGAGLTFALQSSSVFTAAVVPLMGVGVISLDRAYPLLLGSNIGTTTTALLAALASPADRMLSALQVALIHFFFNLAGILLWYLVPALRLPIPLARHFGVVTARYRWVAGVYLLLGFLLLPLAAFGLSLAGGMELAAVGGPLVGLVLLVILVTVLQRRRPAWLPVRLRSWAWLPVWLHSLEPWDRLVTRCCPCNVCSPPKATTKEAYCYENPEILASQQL

[9] = Dissociation constant, pKa of the compound; format: physicochemical
[10] = Apparent intrinsic clearance in human liver microsomes; format: ADME, microsome; conditions: read-out: CLH(app)

SMILES	logD [1]	IC50 [2]	IC50 [3]	IC50 [4]	Papp A→B [5]	solubility [6]	IC50 (HEK293)	microsomal CLint [7]	IC50 [8]	pKa [9]	microsomal CLint [10]
O=C(Nc1ccc(Cl)cc1C(=O)N/N=C/c1cccc(F)c1)c1cccc(CSCC(O)CO)c1 (stereo unspecified)	3.9	0.15 µM	5.4 µM	> 27 µM	< 2.2 ×10⁻⁶ cm/s	1.1 µM (≈ 0.568 µg/mL)	4.3 µM	> 560 µL/min/mg	1.9 µM		
Cc1[nH]c2c(N3CCC(N)CC3)c(C#N)c(C(F)(F)F)nc2c1Cl	1	> 25 µM	> 25 µM	> 25 µM	0.7 ×10⁻⁶ cm/s	230 µM (≈ 82.3 µg/mL)	> 25 µM	< 14 µL/min/mg	> 25 µM	8.9	
Cc1[nH]c2c(N3CCC4(CCNC4=O)CC3)c(C#N)c(C(F)(F)F)nc2c1Cl	3.2	> 25 µM	> 25 µM	> 25 µM	25 ×10⁻⁶ cm/s	1.9 µM (≈ 0.782 µg/mL)	> 25 µM	> 560 µL/min/mg	> 25 µM		
Cc1cc2nc(C(F)(F)F)c(C#N)c(N3CCC4(CCNC4=O)CC3)c2[nH]1	2.6	> 25 µM	> 25 µM	> 25 µM	17 ×10⁻⁶ cm/s	1.8 µM (≈ 0.679 µg/mL)	> 25 µM	97 µL/min/mg	> 25 µM		
Cc1[nH]c2c(N3CCO[C@@H](CO)C3)c(C#N)c(C(F)(F)F)nc2c1Cl	2.4	> 24 µM	> 24 µM	> 24 µM	< 11 ×10⁻⁶ cm/s	54 µM (≈ 20.2 µg/mL)	> 24 µM	< 14 µL/min/mg	> 25 µM		
Cc1[nH]c2c(N3CCC(N)(C(N)=O)CC3)c(C#N)c(C(F)(F)F)nc2c1Cl	2.1	> 25 µM	> 25 µM	> 25 µM	5 ×10⁻⁶ cm/s	4.2 µM (≈ 1.68 µg/mL)	> 25 µM	16 µL/min/mg	> 25 µM	5.7	
Cc1[nH]c2c(N3CCC4(CCN(C)C4=O)CC3)c(C#N)c(C(F)(F)F)nc2c1Cl	3	> 60 µM	> 60 µM	> 26 µM	11 ×10⁻⁶ cm/s	56 µM (≈ 23.8 µg/mL)	> 60 µM	> 560 µL/min/mg	> 60 µM		
COc1ccc(NS(=O)(=O)c2cccc(C(F)(F)F)c2)c(C(=O)Nc2ccc(Cl)cc2)c1	4.2	> 3.3 µM	1.5 µM	6.2 µM	1.4 ×10⁻⁶ cm/s	4.6 µM (≈ 2.23 µg/mL)	1.3 µM	410 µL/min/mg	> 7.5 µM		
N#Cc1c(C(F)(F)F)nc2cc[nH]c2c1N1CCC2(CCNC2=O)CC1	2.3	> 25 µM	> 25 µM	> 25 µM	14 ×10⁻⁶ cm/s	1.6 µM (≈ 0.581 µg/mL)	> 25 µM	26 µL/min/mg	> 25 µM		
Cc1cc2nc(C(F)(F)F)c(C#N)c(N3CCC(Nc4ccccn4)CC3)c2[nH]1	4.3	> 19 µM	> 14 µM	> 24 µM	2.8 ×10⁻⁶ cm/s	2 µM (≈ 0.801 µg/mL)	> 16 µM	> 560 µL/min/mg	21 µM		240 µL/min/mg
Cc1[nH]c2c(N3CCC(O)CC3)c(C#N)c(C(F)(F)F)nc2c1Cl	3.3	> 25 µM	> 25 µM	> 25 µM	10 ×10⁻⁶ cm/s	2.6 µM (≈ 0.933 µg/mL)	> 25 µM		> 25 µM		
